Consider 22 compounds from ChEMBL document CHEMBL3779825, “Design, Synthesis, and Structural Optimization of Lycorine-Derived Phenanthridine Derivatives as Wnt/β-Catenin Signaling Pathway Agonists” (J Nat Prod, 2016).

Holding throughout (type): cell-based
Assay [1] in a line: Activation of Wnt/beta-catenin signaling pathway in HEK293T cells in presence of Wnt3a-conditioned medium incubated for 6 hrs by luciferase reporter gene assay. The conditions noted are these: Homo sapiens; HEK-293T. In short, it runs like this: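 HEK293T cells were grown in DMEM with 10% heat-inactivated FBS at 37 °C in 5% CO2. Cells were seeded in 24-well plates and lipofected with 250 ng total plasmid per well: 20 ng TOPFlash, 25 ng EGFP-C1, and LacZ plasmid as filler. Luciferase luminescence was normalized to lysate GFP fluorescence. The value reported is the concentration doubling Wnt activation.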

Assay [2] in a line: Activation of Wnt/beta-catenin signaling pathway in HEK293T cells assessed as increase in Axin-2 expression at 5 to 20 uM in presence of Wnt3a-conditioned medium incubated for 6 hrs by quantitative real time PCR analysis. Particulars: Homo sapiens, HEK-293T. The essentials:
(§1)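 HEK293T cells were grown in DMEM with 10% (v/v) heat-inactivated FBS at 37 °C in 5% CO2/95% air. Cells were exposed to compound together with control medium or Wnt3a-conditioned medium for 6 h.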

The nature of assay [3]: Activation of Wnt/beta-catenin signaling pathway in HEK293T cells assessed as increase in NKD1 expression at 5 to 20 uM in presence of Wnt3a-conditioned medium incubated for 6 hrs by quantitative real time PCR analysis. The conditions noted are these: Homo sapiens, HEK-293T. In short, it runs like this: as §1
Assay [4] can be described thus: Activation of Wnt/beta-catenin signaling pathway in HEK293T cells preincubated for 1 hr followed by Wnt3a stimulation and subsequent addition of compound measured after 6 hrs by luciferase reporter gene assay. The conditions noted are these: Homo sapiens; HEK-293T.

Activity calls are given as the source filed them. The calls are words filed in the database; no cut-off is given here.

For the compound `CCc1cccc2c1N(C)Cc1cc(OCc3ccc(-c4ccccc4C(=O)OC)cc3)c(OCc3ccc(-c4ccccc4C(=O)OC)cc3)cc1-2`, in assay [1], the CD result was “inactive”. Also, the result in assay [2] and in assay [3] was inactive.
With `CCc1cccc2c1N(C)Cc1cc(O)c(O)cc1-2`, the CD in assay [1] came to 5 µM.
For the compound `CCOc1cc2c(cc1OCC)-c1cccc(CC)c1N(C)C2`, the CD in assay [1] was 5 µM.
Same read-out and setting: the value for `CCc1cccc2c1N(C)Cc1cc(OCc3cc(C)n(C)n3)c(OCc3cc(C)n(C)n3)cc1-2` was “inactive”; that for `C=Cc1cccc2c1N(C)Cc1cc3c(cc1-2)OCO3` was “inactive”.
Consider `CCc1cccc2c1N(C)Cc1cc(OCc3cn(CCNC(C)=O)nn3)c(OCc3cn(CCNC(C)=O)nn3)cc1-2`, for which the CD in assay [1] worked out at 2.5 µM. Besides, the outcome in assay [2] and in assay [3] was Active.
`CCc1cccc2c1N(C)Cc1cc(OCc3ccc(-n4cccn4)cn3)c(OCc3ccc(-n4cccn4)cn3)cc1-2`: the CD result in assay [1] is “inactive”.
With `O=C(O)CCCC[C@@H]1SC[C@@H]2NC(=O)N[C@@H]21`, in assay [1], the outcome was inactive.
Take `C=Cc1cccc2c1N(C)Cc1cc(O)c(O)cc1-2`: the CD in assay [1] was 10 µM.
Same read-out and setting: under `CCc1cccc2c1N(C)Cc1cc(OCc3cc(C)nn3C)c(OCc3cc(C)nn3C)cc1-2` stands “inactive”.
On to `CCc1cccc2c1N(C)Cc1cc(OCc3cc4cc(Cl)ccc4s3)c(OCc3cc4cc(Cl)ccc4s3)cc1-2`, for which, in assay [1], the CD result is “inactive”. The result in assay [2] and in assay [3] was inactive.
Regarding `NCCn1cc(COc2ccccc2OCc2cn(CCN)nn2)nn1`, the result in assay [1] was Active.
For the compound `CCc1cccc2c1N(C)Cc1cc(OCc3cc(OC)cc(OC)c3)c(OCc3cc(OC)cc(OC)c3)cc1-2`, the CD entry in assay [1] is “inactive”.
`O=C1N[C@H]2[C@H](CS[C@H]2CCCCC(=O)ON2C(=O)CCC2=O)N1`: the outcome in assay [1] was inactive.
As for `C=Cc1cccc2c1N(C)Cc1cc(OCC)c(OCC)cc1-2`, the CD entry in assay [1] was “inactive”.
Regarding `NCCn1cc(COc2cccc(OCc3cn(CCN)nn3)c2)nn1`, the outcome in assay [1] was Active.
As to `C#CCOc1cc2c(cc1OCC#C)-c1cccc(CC)c1N(C)C2`, the CD in assay [1] was found to be 5 µM.
`CCc1cccc2c1N(C)Cc1cc(OCc3cn(CCNC(=O)CCCC[C@@H]4SC[C@@H]5NC(=O)N[C@@H]54)nn3)c(OCc3cn(CCNC(=O)CCCC[C@@H]4SC[C@@H]5NC(=O)N[C@@H]54)nn3)cc1-2`: in assay [4], the CD came to 0.325 µM.
Consider `[N-]=[N+]=NCCNC(=O)CCCC[C@@H]1SC[C@@H]2NC(=O)N[C@@H]21`, for which, in assay [1], the result was inactive.
As to `CCc1cccc2c1N(C)Cc1cc(OC)c(OC)cc1-2`, the CD in assay [1] is 2.5 µM.
Same read-out and setting: under `CCc1cccc2c1N(C)Cc1cc3c(cc1-2)OCO3` stands 5 µM.
With `CCc1cccc2c1N(C)Cc1cc(OCc3cn(CCN)nn3)c(OCc3cn(CCN)nn3)cc1-2`, the CD in assay [1] came out at 1.25 µM. Further, the outcome in assay [2] and in assay [3] was Active.
